Assay results from ChEMBL document CHEMBL1123538, “Inhibitors of human purine nucleoside phosphorylase. Synthesis, purine nucleoside phosphorylase inhibition, and T-cell cytotoxicity of 2,5-diaminothiazolo[5,4-d]pyrimidin-7(6H)-one and 2,5-diaminothiazolo[4,5-d]pyrimidin-7(6H)-one. Two thio isosteres of 8-aminoguanine” (J Med Chem, 1986).
One block for each compound: values may come before it.

Columns and labels:
[1] = test system: MOLT-4; assay: Cytotoxicity was evaluated against human MOLT-4 T-lymphoblasts (presence of 10 uM 2'-deoxyguanosine (W/GdR)); assay type: functional, cell-based
In short: (§1)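 Cell growth measured as [3H]thymidine uptake. Lines kept in RPMI 1640 with 10% heat-inactivated fetal calf serum, L-glutamine and penicillin-streptomycin; assay run in RPMI 1640 plus 10% heat-inactivated horse serum.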

[2] = test system: MOLT-4; assay: Cytotoxicity was evaluated against human MOLT-4 T-lymphoblasts (absence of 10 uM 2'-deoxyguanosine (Wo/GdR)); assay type: functional, cell-based; in short: as §1
[3] = organism: Homo sapiens; assay: Cytotoxicity was evaluated against human MGL-8 B -lymphoblasts (Presence of 10 uM 2'-deoxyguanosine (W/GdR)); assay type: functional; details: MGL8; in short: as §1
[4] = organism: Homo sapiens; assay: Cytotoxicity was evaluated against human MGL-8 B -lymphoblasts (absence of 10 uM 2'-deoxyguanosine (Wo/GdR)); assay type: functional; details: MGL8; in short: as §1
[5] = molecular target: T1, Purine nucleoside phosphorylase (Homo sapiens, UniProt P00491); assay: Compound was evaluated for 50% inhibition of purine nucleoside phosphorylase activity by was measured by the conversion of [8-14C]-inosine to [8-14C]-hypoxanthine; assay type: functional
T1 sequence (P00491 whole entry): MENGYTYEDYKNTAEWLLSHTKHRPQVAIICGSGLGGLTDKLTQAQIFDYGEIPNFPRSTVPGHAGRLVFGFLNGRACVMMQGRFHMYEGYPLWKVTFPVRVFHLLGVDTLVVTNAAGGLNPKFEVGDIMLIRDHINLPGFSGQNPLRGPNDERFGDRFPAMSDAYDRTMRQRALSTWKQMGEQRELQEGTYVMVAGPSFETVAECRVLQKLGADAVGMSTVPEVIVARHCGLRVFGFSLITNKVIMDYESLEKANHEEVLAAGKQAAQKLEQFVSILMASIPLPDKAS

SMILES: Nc1nc(O)c2nc(N)n([C@@H]3O[C@H](CO)[C@@H](O)[C@H]3O)c2n1
IC50 [1]: 3.25 µM
IC50 [2]: ~500 µM
IC50 [3]: > 500 µM
IC50 [4]: > 500 µM

IC50 [5]: ~330 µM
SMILES: Nc1nc2nc(N)sc2c(=O)[nH]1
IC50 [1]: > 50 µM
IC50 [2]: > 50 µM
IC50 [3]: > 50 µM
IC50 [4]: > 50 µM

IC50 [5]: 1.55 µM
SMILES: Nc1nc2[nH]c(N)nc2c(=O)[nH]1 [8-AMINOGUANINE]
IC50 [1]: 2.35 µM
IC50 [2]: ~400 µM
IC50 [3]: > 500 µM
IC50 [4]: > 500 µM

IC50 [5]: 142 µM
SMILES: Nc1nc2sc(N)nc2c(=O)[nH]1
IC50 [1]: > 50 µM
IC50 [2]: > 50 µM
IC50 [3]: > 50 µM
IC50 [4]: > 50 µM
